Test system: MS2 coat protein
Assay: apparent Kd, MS2 coat protein; higher = weaker binding; RNA-MaP array; FMN 200 µM where present
Summary of the method: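 SNAP-549-labelled MS2 coat protein, doubled from 0.7 or 1.5 nM to 3 µM, was titrated over designs transcribed by stalled E. coli RNA polymerase on Illumina sequencing-chip clusters. Titrations were run without and then with constant ligand in 100 mM Tris-HCl pH 7.5, 80 mM KCl, 4 mM MgCl2, BSA, DTT, yeast tRNA and Tween-20. The apparent Kd is the median of filtered per-cluster fits to green signal normalised to red-channel RNA signal and control-cluster median Fmax.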

[1] = designed as: OFF switch for flavin mononucleotide, no ligand
[2] = ligand present: flavin mononucleotide, designed as: OFF switch for flavin mononucleotide
[3] = designed as: ON switch for flavin mononucleotide, no ligand
[4] = ligand present: flavin mononucleotide, designed as: ON switch for flavin mononucleotide

| Sequence | apparent Kd [1] [nM] | apparent Kd [2] [nM] | apparent Kd [3] [nM] | apparent Kd [4] [nM] |
| --- | --- | --- | --- | --- |
| UCAUGAUAUGUAGGAUAUCACAAUAAUUGAUUAAUAUAUGAAUAUAGAAUUUGAGAAGGACAUUUACAUGAGGAUCACCCAUGU | 14.8 | 12.3 | – | – |
| AUGAGAAAAGCAGGAUAUCUAUUGUCUCAGAAACAUGAGGAUCACCCAUGUAGAGAAGGGCUAAGACUGACUCUUCGGAGUUGA | 10.6 | 9.46 | – | – |
| GGAUCAGAUGAGGAUAUUCGUUGUAUAACAACAGGAGAAGGCAUCACAUGAGGAUCACCCAUGUUCUACCUUCC | 14.1 | 15.8 | – | – |
| CAUAAGUCAGAGAAGGCGUACAUGCCCAGACUGUGACGGAUGACGACAUGAGGAUCACCCAUGUACGAGGAUAUCUGAGCAAUC | 22.9 | 168 | – | – |
| GCGGUAUUGUAAGGAUAUACUCUGUGAUGAAGAGUAGAAGGUACUUACAUGAGGAUCACCCAUGUUUUUCGUAAAAGUUACCGC | – | – | 16.2 | 10.6 |
| AUGUUACAUGAGGAUCACCCAUGUGAGGAUAUGUGUAUCCCUAAAAAAGUGUGGGACCACAGAAGGUACUUGGA | 51.5 | 50.4 | – | – |
| UGGACUGGGCAGAAGGGACAUGAGGAUCACCCAUGUCUUGGGCUACUUCAGUCAGGAUAUGCCCAUUGAAUAUCCGUGCAACAA | 15.4 | 76.9 | – | – |
| UUGGACGUCGUAGGAUAUGUAGGAUAUUCCUACAUGAGGAUCACCCAUGUUGACAUGGAAGUAGGACAGAAGGACGAUGUCCAU | – | – | 497 | 23.1 |
| AUAUCAAGCAAGGAUAUGCAAAUGGUUAUUUAUGCAGAAGGUGCGACAUGAGGAUCACCCAUGUUUCUGGGUUU | 87.7 | 134 | – | – |
| UAAUAUAUACAAGGAUAUCAAUUAUAUACACAUCCUACAUGAGGAUCACCCAUGUUUUAUUUUUUUGAGAAGGUGUAUUGUCGG | – | – | 20.4 | 29.1 |
| UAUGUAUUCGUAGGAUAUCCGUCGAGACCGUGUGGAGAAGGACGAACAUGAGGAUCACCCAUGUAUCAUGGUGUAGACAAUUUU | 47.4 | 186 | – | – |
| CUCUUGGCAGGAUAUGCAAUUUUAGACAUGAGGAUCACCCAUGUGAUCAUUCCAUAUUAUGCAGAAGGGCCUAAAC | 48.2 | 320 | – | – |
| GCGUAACAUGAGGAUCACCCAUGUACCCGAGAAUUCGGGUGUAGAAGGGUGACCGGUCGUUUGGCACAGGAUAUACACGCUGUG | – | – | 37.1 | 11.5 |
| GGCGGCGCGGGCCACCGCAGGGCCAGAAGGACAUGAGGAUCACCCAUGUGGCAGGACAGGGCGGUGUAGGAUAUGGCAGGCUCG | 11.9 | 43.3 | – | – |
| GGUACCAACACAGGAUAUGCUAUCCUUUGGGUAGCAGAAGGGUGAAAACAUGAGGAUCACCCAUGUGGUACCGGGCGUGAGCCC | – | – | 519 | 45.4 |
| UUUUGUUUACAAGGAUAUCAAUUAUUUAUACUUCCUACAUGAGGAUCACCCAUGUUUUUAUAUUUUGAGAAGGUGUAAUGUCGG | – | – | 40.4 | 39 |
| AUACCACGAGGAUAUCGUCUAUAAUACAUGAGGAUCACCCAUGUUAUAUCUGUAAUGUUUCGAGAAGGCGUGUGUU | 18.9 | 14.6 | – | – |
| AAGAAACAUGAGGAUCACCCAUGUAAGAUAAACACAGGAUAUGCGAAUAAAAUAAAUAAAGCAGAAGGGUGAAGAA | – | – | – | 16.7 |
| GAGUGGUGGAGAGGAUAUGCAUUGUUAUUCACUGUAGAAGGUUCUAACAUGAGGAUCACCCAUGUAGGACUAUUCCUGUGUUUU | – | – | 13.5 | 11.1 |
| GUAGCUAUCGGAGGAUAUUCAUACCGAAAACGGACAUGAGGAUCACCCAUGUGGCGAAAGUCUUGGGAGAAGGCCGAUAGCUAC | – | – | 39.2 | 7.62 |
| GCGUUGCACGAGAAGGCCAAUACAUGAGGAUCACCCAUGUUAAAAUGUUUUGGAGGAUAUCGAUCAUCUACAAUAAAGCAACGC | 12.6 | 11.6 | – | – |
| CGACGUUGAGAGAAGGAGUAAAAUACAUGAGGAUCACCCAUGUCAGGUGCUAGGAUAUCUUCGCGUGGCAGGGUCGGCCCGUGU | – | – | 66 | 14.3 |
| GAAGCCUGAGAGAAGGGCCACAUGAGGAUCACCCAUGUGUGCUCUCCUGUGGCAGGAUAUCUAUGGGCUGACUGGCUAAUCCAU | 6.84 | 4.6 | – | – |
| CUGACGAUGUAAGGAUAUGCUGAGGAUAACUCAGCAGAAGGUACAUGAGGAUCACCCAUGUAACGUCAGAAUAAUAAUAAUAAU | 12.6 | 23.1 | – | – |
| GUCGGAAACGACAAAAGUAUGGAUCCAGAAGGUAUGAAACAUGAGGAUCACCCAUGUCAAAGACAUGAGGAUAUGGAUCCAUAC | – | – | 32.4 | 9.54 |
| CGGGCUGCCAGAGGAUAAUGGACAUGAGGAUCACCCAUGUGUCAGGAUAUGGGUUUCACAUGGACUCAGAAGGGACCAGCCCGA | – | – | 82.5 | 22.4 |
| UCUCUGCGAGGAUAUACGUUUGCGCGCUUUCGUUUGCGCGUACAUGAGGAUCACCCAUGUAGAAGGCGCGUUUC | 13.2 | 14.1 | – | – |
| UGGUCAUCAUCAGGAUAUUAACAUGGGCUACAUUAAGAAGGGAUAGUGGGAGAGGAAGUGAAACAUGAGGAUCACCCAUGUUGU | – | – | 32.9 | 16.2 |

| Sequence | apparent Kd [1] [nM] | apparent Kd [2] [nM] | apparent Kd [3] [nM] | apparent Kd [4] [nM] |
| --- | --- | --- | --- | --- |
| CAGAUAAAAGUGUGGUCGUCGACAUGAGGAUCACCCAUGUACGAGGAUAUGUAAUAUACGGUAUAGCAGAAGGCGUAUGGGUGU | 74.6 | 103 | – | – |
| GGAGCAACAUGAGGAUCACCCAUGUAGGAUAUCGCUAUUGUAAUCAUGAAACAUGAUUACAAUAGCGAGAAGGACAUAUGCUGG | 24.9 | 27.3 | – | – |
| UGGUGAUUUGUAGGAUAUGGAAAUAUAUUAUAACCAGAAGGACAUGAGGAUCACCCAUGUGAUAGAGUUUUUUUUUUUUCUCCU | 31.5 | 14.1 | – | – |
| ACAACUAAGCAGAAGGCAGUCAUAGCAUUCGUCAUGUAGACAUGAGGAUCACCCAUGUAUAGUGCUGAGGAUAUGCUUGGUUAG | 11.3 | 9.47 | – | – |
| GUAUGAUUAAGAGGAUAUAUACAACAUGAGGAUCACCCAUGUACCCGUGUAGUAGAAGGUUUGUUUUUAUAUAAUAAUAUAAUU | – | – | 26.6 | 19.1 |
| ACGUUACAUGAGGAUCACCCAUGUGAGGAUAUGGUGCGGUAGUGUCCUGUCGCGUACUCCAGAAGGCGCGGGUG | 204 | 147 | – | – |
| ACAUGAGGAUCACCCAUGUGUGCAUAGGAUAUUGUGGAUUAGGGAUGUUUUUUUGGAUUUGCCUACAAGAAGGAUGAAAGUGUU | – | – | 14.3 | 12.6 |
| GGGUGGCGUAGAGGAUAUGUGUUACAUGAGGAUCACCCAUGUGCAUAUGAUGUUCGUGUGUCUGCAUAGAAGGCUACGUCGCUA | – | – | 28.3 | 27.6 |
| UGUCGGAGCAGAGGAUAUUACAUGAGGAUCACCCAUGUAUGAACCAAUAGCUGGAAACAGCAAUGUAAGAAGGCUGCUCCGACG | 12.9 | 157 | – | – |
| GUAUCAUACCAAGGAUAUUUAGGACUUUGAUAGACAUGAGGAUCACCCAUGUGGCGUUAGUCACGGGAGAAGGUGGUAUGAUAC | – | – | 57.4 | 18.4 |
| AGCUAGUACCGAGGAUAUACAUACAUGAGGAUCACCCAUGUAUACAUGAACAAUUGAGACUACAUGUAGAAGGCGGUACUAGCA | – | – | 49.9 | 18.6 |
| GCGUUGAACGAGAAGGCCAAUACAUGAGGAUCACCCAUGUUAAGAUGUUUUGGAGGAUAUCGUACGCAUUCAAUAUUGCAACGC | 7.63 | 9.47 | – | – |
| CUCCUCGUGUCGAACAUGAGGAUCACCCAUGUAAUGGGCACCGAGGAUAUCCCGCUGGCGUUAUGGGAGAAGGCGGUGGAUUUA | 42.6 | 40.2 | – | – |
| CUGGGUUAGGAGAAGGGCUAGAGUGUGAUAUAUUUGCCCGCGAGCACAUGAGGAUCACCCAUGUAGCAGGAUAUCCAAACCGGU | 7.33 | 19.5 | – | – |
| AAAUUUAACGAAGGAUAUGGUUACAUGAGGAUCACCCAUGUGUGCCUUGUGAUGCUGAUUAAGUUCCAGAAGGUCGUAUACAUA | 84.8 | 234 | – | – |
| UUACAGCAAGGAUAUACAUGAGGAUCACCCAUGUAUGCGUGUUCGAGAGAGGCCUACGGUAGAAGGUGCAUGUU | 24.1 | 22.4 | – | – |
| CCCUCACAUGAGGAUCACCCAUGUCAGGAUAUUCGGCGGUCAAUUGACCGCCUUAAAGGAAGAAGGGACGUAAA | 12.7 | 18.9 | – | – |
| UGAUACUAAGAGAAGGUUCAAACUACAUAUUGCAUACAUGAGGAUCACCCAUGUUGGUGAAUAAGAAAGGAUAUUUUACUAUAU | 48.2 | 38.2 | – | – |
| CCCACGAAAGUCGAACGAUGAUGGAGAAGGACUAUAACAUGACAUGAGGAUCACCCAUGUGCCAAGUAGGAUAUCCAUCAUGGG | 5.97 | 5.34 | – | – |
| AAGAGGCGAGGAUAUACAUGAGGAUCACCCAUGUAAUCCGGAUAAGGAAGCAUGUCGUGUAGAAGGUGCCAUGA | 20.7 | 19.2 | – | – |
| GAGUGGAAGGCCGCUACAUGAGGAUCACCCAUGUGCUAAGCACAGGAUAUCGCGCUGGCCCGGCGCGAGAAGGGUGACGGCCUU | – | – | 737 | 283 |
| ACGAGGCUAGGAUAUACACAUCUGAUGACUCAUCCUAAAACACAUGAGGAUCACCCAUGUAGAAGGAGCAAAUA | 20.3 | 15.1 | – | – |
| AAUAACAGAGGAUAUACUGUUUUAUGUGUUUGUUGUUUUAAACAUGAGGAUCACCCAUGUAGAAGGCUGAAUGA | 26.5 | 25.2 | – | – |
| UGUCGGAGCAGAGGAUAUUACAUGAGGAUCACCCAUGUAUGAACCAAUAGCUGGAAACAGCAAUUUAAGAAGGCUGCUCCGACA | 5.28 | 4.96 | – | – |
| AAAAAACAUGAGGAUCACCCAUGUGAGGAUAUCGAGAAGAAGAAGAAGAAGAAGAGAACGAGAAGGCACAAAAA | 47.4 | 51.5 | – | – |
| AUCAGCUCGUCAGGAUAUACGUCACUGCGUUAGCAGUGUGGUAAGAUCACAUGAGGAUCACCCAUGUAGAAGGGACGAGCUGAU | 13.8 | 263 | – | – |
| AGUAAGAUGCAGAAGGUGUCAGCGAGAGCUGCGACAUGAGGAUCACCCAUGUACCAGUGAGGGUACAAGGAUAUGCAUCUUACA | – | – | 243 | 19.3 |

— the EternaBench riboswitch data
